# Laboratory results as given in ChEMBL document CHEMBL1141657, “Synthesis, structure elucidation and identification of antitumoural properties of novel fused 1,2,4-triazine aryl derivatives” (Eur J Med Chem, 2008).
# Experiments:
# [1] = Growth inhibition of human LS180 cells assessed as BrdU incorporation at 165.4 uM after 72 hrs by spectrophotometry; assay type: functional; details: LS180, 72 h, read-out: GI
# In short: (§1)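 Cells were seeded at 10⁴ cells/mL and preincubated. Compounds were dissolved in DMSO and added at two fixed concentrations, then incubated for 72 h. End-point was BrdU labelling with ELISA detection, read spectrophotometrically. Result is % growth inhibition versus untreated controls. Triplicates.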
# Vero [2] = assay: Growth inhibition of african green monkey Vero cells assessed as BrdU incorporation at 33.1 uM after 72 hrs by spectrophotometry; assay type: cell-based; details: chlorocebus sabaeus; in short: as §1
# [3] = Cytotoxicity against HSF cells assessed as cell viability at 1 uM after 24 hrs by MTT assay relative to control; assay type: cell-based; details: human, read-out: Activity
# In short: (§2)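 Normal human skin fibroblasts (HSF, primary line) were exposed to DMSO-dissolved compound for 24 h. Viability was read by MTT tetrazolium reduction and expressed against untreated control set at 100%.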
# T47D [4] = assay: Growth inhibition of human T47D cells assessed as BrdU incorporation at 165.4 uM after 72 hrs by spectrophotometry; assay type: functional; details: read-out: GI
# In short: (§3)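 Each cell line was seeded at 10⁴ cells per mL and preincubated. Test agents were dissolved in DMSO, added at two examined concentrations (10 and 50 per mL by mass), and incubated for 72 h. The end-point was BrdU labeling and detection kit III read on an ELISA reader. Percent growth inhibition was calculated against untreated controls, in triplicate.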
# SiHa [5] = assay: Growth inhibition of human SiHa cells assessed as BrdU incorporation at 33.1 uM after 72 hrs by spectrophotometry; assay type: functional; details: read-out: GI; in short: as §1
# [6] = Cytotoxicity against HSF cells assessed as cell viability at 100 uM after 24 hrs by MTT assay relative to control; assay type: cell-based; details: human, read-out: Activity; in short: as §2
# [7] = Growth inhibition of african green monkey Vero cells assessed as BrdU incorporation at 165.4 uM after 72 hrs by spectrophotometry; assay type: cell-based; details: chlorocebus sabaeus, read-out: GI; in short: as §1
# [8] = Growth inhibition of HSF cells assessed as BrdU incorporation at 165.4 uM after 72 hrs by spectrophotometry; assay type: cell-based; details: human, read-out: GI; in short: as §1
# [9] = Growth inhibition of HSF cells assessed as BrdU incorporation at 33.1 uM after 72 hrs by spectrophotometry; assay type: cell-based; details: human, read-out: GI; in short: as §1
# T47D [10] = assay: Growth inhibition of human T47D cells assessed as BrdU incorporation at 33.1 uM after 72 hrs by spectrophotometry; assay type: functional; details: read-out: GI; in short: as §3
# Jurkat [11] = assay: Cytotoxicity against human Jurkat cells assessed as cell viability at 1 uM after 24 hrs by MTT assay relative to control; assay type: functional; details: read-out: Activity
# In short: (§4)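 Jurkat T-cell leukaemia line grown in RPMI 1640 with 10% FBS, 2 mM L-glutamine and gentamycin at 37 °C, 5% CO2, kept in log phase. Compounds were dissolved in DMSO and applied for 24 h. Cells were washed in HEPES-buffered medium (pH 7.4) and given MTT at 0.5 mg/mL for 45 min at 37 °C. Formazan was dissolved in DMSO and read at 570 nm. Viability is % of control, from three independent measurements.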
# [12] = Cytotoxicity against HSF cells assessed as cell viability at 50 uM after 24 hrs by MTT assay relative to control; assay type: cell-based; details: human, read-out: Activity; in short: as §2
# Jurkat [13] = assay: Cytotoxicity against human Jurkat cells assessed as cell viability at 100 uM after 24 hrs by MTT assay relative to control; assay type: functional; details: read-out: Activity; in short: as §4
# [14] = Growth inhibition of human LS180 cells assessed as BrdU incorporation at 33.1 uM after 72 hrs by spectrophotometry; assay type: functional; details: LS180, 72 h, read-out: GI; in short: as §1
# Jurkat [15] = assay: Cytotoxicity against human Jurkat cells assessed as cell viability at 50 uM after 24 hrs by MTT assay relative to control; assay type: functional; details: read-out: Activity; in short: as §4
# SiHa [16] = assay: Growth inhibition of human SiHa cells assessed as BrdU incorporation at 165.4 uM after 72 hrs by spectrophotometry; assay type: functional; details: read-out: GI; in short: as §1
# [17] = Growth inhibition of human LS180 cells assessed as BrdU incorporation at 34.9 uM after 72 hrs by spectrophotometry; assay type: functional; details: LS180, 72 h, read-out: GI; in short: as §1
# SiHa [18] = assay: Growth inhibition of human SiHa cells assessed as BrdU incorporation at 174.6 uM after 72 hrs by spectrophotometry; assay type: functional; details: read-out: GI; in short: as §1
# T47D [19] = assay: Growth inhibition of human T47D cells assessed as BrdU incorporation at 34.9 uM after 72 hrs by spectrophotometry; assay type: functional; details: read-out: GI; in short: as §3
# SiHa [20] = assay: Growth inhibition of human SiHa cells assessed as BrdU incorporation at 34.9 uM after 72 hrs by spectrophotometry; assay type: functional; details: read-out: GI; in short: as §1
# [21] = Growth inhibition of HSF cells assessed as BrdU incorporation at 34.9 uM after 72 hrs by spectrophotometry; assay type: cell-based; details: human, read-out: GI; in short: as §1
# [22] = Growth inhibition of HSF cells assessed as BrdU incorporation at 174.6 uM after 72 hrs by spectrophotometry; assay type: cell-based; details: human; in short: as §1
# [23] = Growth inhibition of african green monkey Vero cells assessed as BrdU incorporation at 174.6 uM after 72 hrs by spectrophotometry; assay type: cell-based; details: chlorocebus sabaeus, read-out: GI; in short: as §1
# [24] = Growth inhibition of human LS180 cells assessed as BrdU incorporation at 174.6 uM after 72 hrs by spectrophotometry; assay type: functional; details: LS180, 72 h, read-out: GI; in short: as §1
# Vero [25] = assay: Growth inhibition of african green monkey Vero cells assessed as BrdU incorporation at 34.9 uM after 72 hrs by spectrophotometry; assay type: cell-based; details: chlorocebus sabaeus; in short: as §1
# T47D [26] = assay: Growth inhibition of human T47D cells assessed as BrdU incorporation at 174.6 uM after 72 hrs by spectrophotometry; assay type: functional; details: read-out: GI; in short: as §3
# SiHa [27] = assay: Growth inhibition of human SiHa cells assessed as BrdU incorporation at 155.9 uM after 72 hrs by spectrophotometry; assay type: functional; details: read-out: GI
# [28] = Growth inhibition of human LS180 cells assessed as BrdU incorporation at 31.2 uM after 72 hrs by spectrophotometry; assay type: functional; details: LS180, 72 h, read-out: GI
# [29] = Growth inhibition of human LS180 cells assessed as BrdU incorporation at 155.9 uM after 72 hrs by spectrophotometry; assay type: functional; details: LS180, 72 h, read-out: GI
# T47D [30] = assay: Growth inhibition of human T47D cells assessed as BrdU incorporation at 155.9 uM after 72 hrs by spectrophotometry; assay type: functional; details: read-out: GI
# [31] = Growth inhibition of african green monkey Vero cells assessed as BrdU incorporation at 155.9 uM after 72 hrs by spectrophotometry; assay type: cell-based; details: chlorocebus sabaeus, read-out: GI
# SiHa [32] = assay: Growth inhibition of human SiHa cells assessed as BrdU incorporation at 31.2 uM after 72 hrs by spectrophotometry; assay type: functional; details: read-out: GI
# Vero [33] = assay: Growth inhibition of african green monkey Vero cells assessed as BrdU incorporation at 31.2 uM after 72 hrs by spectrophotometry; assay type: cell-based; details: chlorocebus sabaeus
# [34] = Growth inhibition of HSF cells assessed as BrdU incorporation at 155.9 uM after 72 hrs by spectrophotometry; assay type: cell-based; details: human, read-out: GI
# T47D [35] = assay: Growth inhibition of human T47D cells assessed as BrdU incorporation at 31.2 uM after 72 hrs by spectrophotometry; assay type: functional; details: read-out: GI
# [36] = Growth inhibition of HSF cells assessed as BrdU incorporation at 31.2 uM after 72 hrs by spectrophotometry; assay type: cell-based; details: human, read-out: GI
compound,measurement,setting,value
COc1ccc(N2CCn3c2nnc(C(=O)NN)c3=O)cc1,inhibition of growth at 165.4 µM,[1],1%
same,growth inhibition (GI),Vero [2],0%
same,"viability at 24 h, 1 µM",[3],98%
same,inhibition of growth at 165.4 µM,T47D [4],0%
same,inhibition of growth at 33.1 µM,SiHa [5],19%
same,"viability at 24 h, 100 µM",[6],100%
same,"inhibition at 72 h, 165.4 µM",[7],0%
same,"inhibition at 72 h, 165.4 µM",[8],0%
same,"inhibition at 72 h, 33.1 µM",[9],0%
same,inhibition of growth at 33.1 µM,T47D [10],1%
same,viability at 1 µM,Jurkat [11],97%
same,"viability at 24 h, 50 µM",[12],102%
same,viability at 100 µM,Jurkat [13],100%
same,inhibition of growth at 33.1 µM,[14],1%
same,viability at 50 µM,Jurkat [15],97%
same,inhibition of growth at 165.4 µM,SiHa [16],18%
Cc1ccc(N2CCn3c2nnc(C(=O)NN)c3=O)cc1,"viability at 24 h, 1 µM",[3],109%
same,"viability at 24 h, 100 µM",[6],95%
same,inhibition of growth at 34.9 µM,[17],0%
same,inhibition of growth at 174.6 µM,SiHa [18],9%
same,inhibition of growth at 34.9 µM,T47D [19],5%
same,viability at 1 µM,Jurkat [11],93%
same,inhibition of growth at 34.9 µM,SiHa [20],11%
same,"inhibition at 72 h, 34.9 µM",[21],0%
same,growth inhibition (GI),[22],0%
same,"inhibition at 72 h, 174.6 µM",[23],0%
same,"viability at 24 h, 50 µM",[12],111%
same,viability at 100 µM,Jurkat [13],79%
same,inhibition of growth at 174.6 µM,[24],14%
same,viability at 50 µM,Jurkat [15],87%
same,growth inhibition (GI),Vero [25],2%
same,inhibition of growth at 174.6 µM,T47D [26],8%
CCOC(=O)c1nnc2n(c1=O)CCN2c1cccc(Cl)c1,inhibition of growth at 155.9 µM,SiHa [27],52%
same,"viability at 24 h, 1 µM",[3],104%
same,"viability at 24 h, 100 µM",[6],98%
same,viability at 1 µM,Jurkat [11],114%
same,inhibition of growth at 31.2 µM,[28],30%
same,inhibition of growth at 155.9 µM,[29],35%
same,inhibition of growth at 155.9 µM,T47D [30],41%
same,"inhibition at 72 h, 155.9 µM",[31],25%
same,"viability at 24 h, 50 µM",[12],103%
same,viability at 100 µM,Jurkat [13],107%
same,inhibition of growth at 31.2 µM,SiHa [32],41%
same,viability at 50 µM,Jurkat [15],111%
same,growth inhibition (GI),Vero [33],20%
same,"inhibition at 72 h, 155.9 µM",[34],17%
same,inhibition of growth at 31.2 µM,T47D [35],26%
same,"inhibition at 72 h, 31.2 µM",[36],16%
CCOC(=O)c1nnc2n(c1=O)CCN2c1ccccc1,"viability at 24 h, 1 µM",[3],91.6%
same,"viability at 24 h, 100 µM",[6],77.1%
same,viability at 1 µM,Jurkat [11],82%
same,"viability at 24 h, 50 µM",[12],98.1%
same,viability at 100 µM,Jurkat [13],105%
same,viability at 50 µM,Jurkat [15],103%
